A short description of series [1]: In vitro stability to pepsin promoting hydrolysis after 64h incubation time. To be noted: read-out: Degradation. In kind it is ADME. In short, it runs like this: (§1)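 Test compound (10 mg) dissolved in 1 mL phosphate buffer pH 8, then 0.5 mg pepsin or trypsin added. Mixture held at 37 °C. Remaining compound was measured hourly by HPLC using 25% CH₃OH in water with 0.1% CF₃COOH, and percent degradation was derived.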

Series [2] is described as follows: In vitro stability to pepsin promoting hydrolysis after 84 hr incubation time. To be noted: read-out: Degradation. In kind it is ADME. In short, it runs like this: as §1
A short description of series [3]: In vitro stability to trypsin promoting hydrolysis after 64h incubation time. To be noted: read-out: Degradation. In kind it is ADME. In short, it runs like this: as §1
A short description of series [4]: In vitro stability to trypsin promoting hydrolysis after 84 hr incubation time. In kind it is ADME. The conditions noted are these: read-out: Degradation. In short, it runs like this: as §1
The nature of series [5]: In vitro stability to pepsin promoting hydrolysis after 1 hr incubation time. In kind it is ADME. The conditions noted are these: read-out: Degradation. In short, it runs like this: as §1
The nature of series [6]: In vitro stability to pepsin promoting hydrolysis after 2 hr incubation time. In kind it is ADME. To be noted: read-out: Degradation. In a few lines:
as §1

Series [7] can be described thus: In vitro stability to pepsin promoting hydrolysis after 8 hr incubation time. In kind it is ADME. The conditions noted are these: read-out: Degradation. In a few lines: as §1
Series [8] in a line: In vitro stability to trypsin promoting hydrolysis after 1 hr incubation time. In kind it is ADME. The conditions noted are these: read-out: Degradation. In short, it runs like this: as §1
Series [9] is described as follows: In vitro stability to trypsin promoting hydrolysis after 2 hr incubation time. To be noted: read-out: Degradation. In kind it is ADME. In short, it runs like this:
as §1

A short description of series [10]: In vitro stability to trypsin promoting hydrolysis after 8 hr incubation time. In kind it is ADME. To be noted: read-out: Degradation. In a few lines:
as §1

For series [11], the system named is Rattus norvegicus. As to the kind of experiment: In vivo thrombolytic activity at a dose of 10.0 mg in male rat. In kind it is functional. In short, it runs like this: (§2)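 Rat arterial-venous shunt. Arterial blood (1.0 mL) from the right carotid was collected onto a stainless steel helix for 15 min to form a thrombus, which was weighed. The helix was placed in a heparin-filled (50 IU/mL in NS) polyethylene shunt to the left jugular vein. Heparin was injected, then compound. Blood circulated 90 min and the helix was reweighed. Readout was thrombus mass reduction; N=8, NS vehicle, ANOVA.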

Series [12] relates to Rattus norvegicus. Put plainly: In vivo thrombolytic activity at a dose of 20.0 mg in male rat. In kind it is functional. In short, it runs like this: as §2
In series [13] the test system is Rattus norvegicus. As to the kind of experiment: In vivo thrombolytic activity at a dose of 5.0 mg in male rat. In kind it is functional. In a few lines:
as §2

Where a SMILES comes first, the peptide text is derived from it.

Take `C[C@@H]1NC(=O)[C@H](CCCCN)NC(=O)CNC(=O)[C@H](CCCN=C(N)N)NC(=O)[C@@H]2CCCN2C1=O`: the metabolised at 64 h in series [1] and in series [3] was 0% throughout. For the same compound, the metabolised at 84 h in [2] amounted to 10%; in series [4], 20%.

For the compound `C[C@H](NC(=O)[C@@H]1CCCN1C(=O)[C@H](CCCN=C(N)N)NC(=O)CN)C(=O)N[C@@H](CCCCN)C(=O)O` (H-GRPAK-OH), the metabolised at 1 h is 56% in series [5] and 25% in series [8]. In addition, the metabolised at 2 h was found to be 75% in series [6] and 77% in series [9]. In addition, the metabolised at 8 h in series [7] was determined as 93%; in [10], 98%. Besides, the Activity is 13.17 mg in the series with Rattus norvegicus [11], 16.81 mg with Rattus norvegicus [12] and 9.31 mg in the series on Rattus norvegicus [13].

In the case of `C[C@@H]1NC(=O)[C@H](CCCCN)NC(=O)[C@H](CCC(N)=O)NC(=O)[C@H](CCCN=C(N)N)NC(=O)[C@@H]2CCCN2C1=O`, the metabolised at 64 h in series [1] and in series [3] was 0% in each case. In addition, the metabolised at 84 h in series [2] stood at 25%; in series [4], 20%.

Take `C[C@@H]1NC(=O)[C@@H](CCCCN)NC(=O)[C@H](CCCCN)NC(=O)[C@@H](CCCN=C(N)N)NC(=O)[C@@H]2CCCN2C1=O`: the Activity with Rattus norvegicus [13] was 6.13 mg.

Take `C[C@@H]1NC(=O)[C@@H](CCCN=C(N)N)NC(=O)[C@@H]2CCCN2C(=O)[C@H](C)NC(=O)[C@@H](CCCCN)NC1=O`: the Activity with Rattus norvegicus [13] stood at 10.62 mg.

Regarding `C[C@H](N)C(=O)N[C@@H](CCCN=C(N)N)C(=O)N1CCC[C@H]1C(=O)N[C@@H](C)C(=O)N[C@@H](CCCCN)C(=O)O` (H-ARPAK-OH), the values for the metabolised at 1 h in [5] and in [8] were 10% and 79%, respectively. Further, the values for the metabolised at 2 h in [6] and in series [9] were 50% and 95%, respectively. The results for the metabolised at 8 h in series [7] and in [10] were 98% and 99%, respectively. Further, the Activity in the series on Rattus norvegicus [13] was 6.07 mg.

As for `C[C@@H]1NC(=O)[C@H](CCCN=C(N)N)NC(=O)[C@@H]2CCCN2C(=O)[C@H](C)NC(=O)[C@H](CCCCN)NC1=O`, the metabolised at 64 h in [1] and in series [3] was 0% throughout. Moreover, the metabolised at 84 h in series [2] came to 40%; in series [4] it was 38%.

As to `C[C@@H]1NC(=O)[C@H](CCCCN)NC(=O)[C@H](CCCCN)NC(=O)[C@H](CCCN=C(N)N)NC(=O)[C@@H]2CCCN2C1=O`, the metabolised at 64 h in [1] and in series [3] was 0% each time. For the same compound, the metabolised at 84 h in [2] is 30%; in series [4] it was 35%.

As to `C[C@H](NC(=O)[C@@H]1CCCN1C(=O)[C@H](CCCN=C(N)N)NC(=O)[C@@H](N)CCC(N)=O)C(=O)N[C@@H](CCCCN)C(=O)O` (H-QRPAK-OH), the metabolised at 1 h came out at 45% in [5] and 20% in series [8]. In addition, the metabolised at 2 h was 78% in [6] and 72% in [9]. The metabolised at 8 h in series [7] came to 92%; in series [10], 95%. In the series on Rattus norvegicus [13], this compound displayed an Activity of 7.02 mg.

The compound `C[C@@H]1NC(=O)[C@@H](CCCCN)NC(=O)[C@H](CCC(N)=O)NC(=O)[C@@H](CCCN=C(N)N)NC(=O)[C@@H]2CCCN2C1=O` registered an Activity in the series with Rattus norvegicus [13] of 9.68 mg.

Take `C[C@H](NC(=O)[C@@H]1CCCN1C(=O)[C@H](CCCN=C(N)N)NC(=O)[C@@H](N)CCCCN)C(=O)N[C@@H](CCCCN)C(=O)O` (H-KRPAK-OH): the metabolised at 1 h in [5] turned out to be 50%; in series [8], 30%. The results for the metabolised at 2 h in series [6] and in series [9] were 80% and 70%, respectively. In addition, the metabolised at 8 h in series [7] is 95%; in [10] it was 96%. In the series on Rattus norvegicus [13], this compound gave an Activity of 0.28 mg.

`C[C@@H]1NC(=O)[C@@H](CCCCN)NC(=O)CNC(=O)[C@@H](CCCN=C(N)N)NC(=O)[C@@H]2CCCN2C1=O`: the Activity in the series on Rattus norvegicus [11] was found to be 17.31 mg; in the series with Rattus norvegicus [12], 18.88 mg; in the series with Rattus norvegicus [13], 11.86 mg.

Source of the values: ChEMBL document CHEMBL1136633, “Synthesis and thrombolytic activity of fibrinogen fragment related cyclopeptides” (Bioorg Med Chem Lett, 2003).
